{"source": "paper PMC5884119", "about": "(Journal of medicinal chemistry, 2017)", "key": {"[1]": {"test_system": "panel of Gram-positive and Gram-negative bacteria", "test": "Antimicrobial activity against the whole panel", "assay_type": "cell-based", "conditions": "for antimicrobial activity against the tested strains (in words): statement in text over the panel of strains; for MIC: read-out: MICs across the tested strains"}, "[2]": {"test_system": "P. aeruginosa (ATCC 27853)", "test": "MIC against P. aeruginosa", "assay_type": "cell-based, Pseudomonas aeruginosa"}, "[3]": {"test": "Hemolytic activity", "assay_type": "cell-based"}, "[4]": {"test_system": "MRSA", "test": "Time-kill study, MRSA", "assay_type": "cell-based, Staphylococcus aureus"}, "[5]": {"test_system": "MRSA-induced lung inflammation", "test": "Rat MRSA pneumonia model, lung pathology", "assay_type": "in vivo", "summary_of_the_method": "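Rats (n = 6 per group) inoculated intratracheally with 100 µL MRSA suspension. After 24 h (day 0), test compound 10 mg/kg given by intravenous tail-vein injection. Lung bacterial counts taken on days 3 and 5. Lung inflammation assessed by hematoxylin and eosin staining of lung tissue.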"}, "[6]": {"test_system": "E. coli", "test": "Fluorescence microscopy", "assay_type": "cell-based, Escherichia coli", "summary_of_the_method": "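Test compound at 5 µg/mL applied to E. coli for 2 h, with untreated cells as controls. Cells stained with DAPI or with propidium iodide, a membrane-impermeant DNA intercalator that fluoresces red only when membranes are disrupted. Membrane damage assessed by fluorescence microscopy.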"}, "[7]": {"test_system": "MRSA", "test": "Drug resistance study", "assay_type": "cell-based, Staphylococcus aureus", "conditions": "incubated at half of MIC overnight, after 14 passages"}, "[8]": {"test_system": "E. coli", "test": "Time-kill study, E. coli", "assay_type": "cell-based, Escherichia coli"}, "[9]": {"test_system": "MRSA", "test": "Fluorescence microscopy", "assay_type": "cell-based, Staphylococcus aureus"}, "[10]": {"test_system": "ovarian cancer cells (C13)", "test": "Cytotoxicity toward ovarian cancer cells", "assay_type": "cell-based"}, "[11]": {"test_system": "Pseudomonas aeruginosa", "conditions": "cited from earlier work"}, "[12]": {"conditions": "even at 100 µg/mL, same experiment (Figure S2)"}}}
{"smiles": "CCCCCCCCCC(=O)N[C@@H](CCCCN)CN1CC(=O)N(CC)C1=O", "note": "[Compound 1, (S)-N-(6-Amino-1-(3-ethyl-2,4-dioxoimidazolidin-1-yl)hexan-2-yl)decanamide]", "values": [{"measurement": "antimicrobial activity against the tested strains (in words)", "setting": "[1]", "value": "did not exhibit any activity"}]}
{"smiles": "CCCCCCCCCCCCCCCC(=O)N[C@@H](CCCCN)CN1CC(=O)N(CC)C1=O", "note": "[Compound 4, (S)-N-(6-Amino-1-(3-ethyl-2,4-dioxoimidazolidin-1-yl)hexan-2-yl)palmitamide]", "values": [{"measurement": "activity toward P. aeruginosa (in words)", "setting": "[2]", "value": "abolished"}]}
{"smiles": "CCCCCCCCCC(=O)N[C@@H](CCCCN)CN1CC(=O)N(CCCC)C1=O", "note": "[Compound 5, (S)-N-(6-Amino-1-(3-butyl-2,4-dioxoimidazolidin-1-yl)hexan-2-yl)decanamide]", "values": [{"measurement": "antimicrobial activity against the tested strains (in words)", "setting": "[1]", "value": "does not have any antimicrobial activity"}]}
{"smiles": "CCCCCCCCCC(=O)N[C@@H](CCCCN)CN1CC(=O)N(C2CCCCC2)C1=O", "note": "[Compound 9, (S)-N-(6-Amino-1-(3-cyclohexyl-2,4-dioxoimidazolidin-1-yl)-hexan-2-yl)decanamide]", "values": [{"measurement": "antimicrobial activity against the tested strains (in words)", "setting": "[1]", "value": "starts to show activity toward a few bacterial strains"}]}
{"smiles": "CCCCCCCCCC(=O)N[C@@H](CCCCN)CN1CC(=O)N(C23CC4CC(CC(C4)C2)C3)C1=O", "note": "[Compound 13, N-((S)-1-(3-((3R,5R,7R)-Adamantan-1-yl)-2,4-dioxoimidazolidin-1-yl)-6-aminohexan-2-yl)decanamide]", "values": [{"measurement": "HC50", "setting": "[3]", "value": 125, "unit": "µg/mL"}, {"measurement": "antimicrobial activity against the tested strains (in words)", "setting": "[1]", "value": "decent activity across the panel of bacteria"}]}
{"smiles": "CCCCCCCCCCCC(=O)N[C@@H](CCCCN)CN1CC(=O)N(c2cccc(Cl)c2)C1=O", "note": "[Compound 22, (S)-N-(6-Amino-1-(3-(3-chlorophenyl)-2,4-dioxoimidazolidin-1-yl)hexan-2-yl)dodecanamide]", "values": [{"measurement": "time to complete eradication", "setting": "[4]; 2.0 µg/mL (4× MIC)", "value": 60, "unit": "min"}, {"measurement": "time to complete eradication", "setting": "[4]; 25 µg/mL", "value": 10, "unit": "min"}, {"measurement": "lung inflammation (H&E staining)", "setting": "[5]; day 3", "value": "only mild inflammation was observed"}, {"measurement": "lung inflammation (H&E staining)", "setting": "[5]; day 5", "value": "virtually matched normal conditions"}, {"measurement": "membrane damage (DAPI and PI staining)", "setting": "[6]; E. coli, 5 µg/mL, 2 h", "value": "damaged"}, {"measurement": "MIC after serial passage (resistance development)", "setting": "[7]", "value": "remained virtually unchanged"}, {"measurement": "time to complete eradication", "setting": "[8]; 4.0 µg/mL (4× MIC)", "value": 60, "unit": "min"}, {"measurement": "time to complete eradication", "setting": "[8]; 25 µg/mL", "value": 30, "unit": "min"}, {"measurement": "time to complete eradication", "setting": "[8]; 50 µg/mL", "value": 30, "unit": "min"}, {"measurement": "membrane damage (DAPI and PI staining)", "setting": "[9]; MRSA, 5 µg/mL, 2 h", "value": "damaged"}, {"measurement": "MIC", "setting": "[1]", "value": "< 1", "unit": "µg/mL"}, {"measurement": "IC50", "setting": "[10]", "value": 90, "unit": "µg/mL"}]}
{"smiles": "CCCCCCCCCCCC(=O)N[C@@H](Cc1ccccc1)CN1CC(=O)N(c2cccc(Cl)c2)C1=O", "note": "[Compound 25, (S)-N-(1-(3-(3-Chlorophenyl)-2,4-dioxoimidazolidin-1-yl)-3-phenylpropan-2-yl)dodecanamide]", "values": [{"measurement": "antimicrobial activity against the tested strains (in words)", "setting": "[1]", "value": "failed to show any antimicrobial activity"}]}
{"smiles": "O=C1CN(/N=C/c2ccc([N+](=O)[O-])o2)C(=O)N1", "note": "[Compound 26, nitrofurantoin, reference compound]", "values": [{"measurement": "membrane-disruption activity", "setting": "[6]; [12]", "value": "did not show any membrane-disruption activity"}, {"measurement": "membrane-disruption activity", "setting": "[9]; [12]", "value": "did not show any membrane-disruption activity"}, {"measurement": "MIC", "setting": "[1]", "value": "6.25 to 25", "unit": "µg/mL"}, {"measurement": "activity toward P. aeruginosa (in words)", "setting": "[2]", "value": "failed to show any activity"}, {"measurement": "not active up to (concentration)", "setting": "[11]", "value": "> 100", "unit": "µg/mL"}]}
{"smiles": "CN[C@H](CC(C)C)C(=O)N[C@H]1C(=O)N[C@@H](CC(N)=O)C(=O)N[C@H]2C(=O)N[C@H]3C(=O)N[C@H](C(=O)N[C@H](C(=O)O)c4cc(O)cc(O)c4-c4cc3ccc4O)[C@H](O)c3ccc(c(Cl)c3)Oc3cc2cc(c3O[C@@H]2O[C@H](CO)[C@@H](O)[C@H](O)[C@H]2O[C@H]2C[C@](C)(N)[C@H](O)[C@H](C)O2)Oc2ccc(cc2Cl)[C@H]1O", "note": "[vancomycin, reference compound]", "values": [{"measurement": "lung inflammation (H&E staining)", "setting": "[5]; day not given", "value": "some alleviation of this condition"}]}
